In PubChem BioAssay AID651740 (Broad Institute, 2012):
In all, about 5,600 compounds went through this assay and about 1,200 (21%) were called active. Another 3% or so got no clear call; they are omitted.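 How the source made its calls: active means mean inhibition above about 95%, with at least 55% of replicates also reaching it (limit read from the data); inconclusive means meets just one of the two conditions; inactive means meets neither condition.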 These entries were drawn from the full list.

Assay: inhibitors of intracellular T. cruzi replication, confirmation, NIH3T3 host cells, beta-gal parasites, cherry-pick, set 2 (AID 651740);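 further: plate controls were neutral control median for no effect and positive control median for full effect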
Settings: T. cruzi beta-gal in NIH3T3, GalScreen luminescence, 90 h; at 2.09 µM; stronger effect = higher value
Procedure, shortened: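 Material: beta-gal T. cruzi in mouse NIH/3T3 fibroblasts / Medium: DMEM, 2% FBS, 1% PSG / Also added: T. cruzi trypomastigotes, 5000 per well / Compound: single dose, 100 nL pinned DMSO compound / Timing: ≥90 h co-culture with compound, 60 min detection reagent / Technique: GalScreen lysis and luminescent beta-gal signal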

| Structure (SMILES) | inhibition |
| --- | --- |
| O=C(C[C@@H]1C[C@H]2c3cc(NC(=O)C4CCC4)ccc3O[C@H]2[C@@H](CO)O1)NCc1ccc2c(c1)OCO2 | -16.2% (inactive) |
| C[C@H]1CN([C@@H](C)CO)C(=O)c2cc(NC(=O)Nc3ccc4c(c3)OCO4)ccc2O[C@@H]1CN(C)Cc1ccc(Oc2ccccc2)cc1 | 66.6% (inactive) |
| C[C@H]1CCCCO[C@H](CN(C)S(=O)(=O)c2ccc(Cl)cc2)[C@@H](C)CN([C@@H](C)CO)C(=O)c2cc(NC(=O)Nc3ccc4c(c3)OCO4)ccc2O1 | 105% (active) |
| C[C@H]1CN([C@@H](C)CO)S(=O)(=O)c2ccc(C3=CCCCC3)cc2O[C@@H]1CN(C)Cc1ccccc1 | 109% (active) |
| C[C@H](CO)N1C[C@H](C)[C@@H](CN(C)S(=O)(=O)c2cccc(F)c2)OCc2ccccc2-c2c(n(C)c3ccccc23)C1=O | 91.4% (inactive) |
| COc1ccc(S(=O)(=O)Nc2ccc3c(c2)C(=O)N([C@@H](C)CO)C[C@H](C)[C@@H](CN(C)Cc2ccc(C(F)(F)F)cc2)O3)cc1 | 58.4% (inactive) |
| C[C@H](O)C#Cc1ccc([C@@H]2[C@H]3CN(S(=O)(=O)c4ccccc4)CCCCN3[C@H]2CO)cc1 | -19.2% (inactive) |
| CN(C)C(=O)c1ccc(-c2ccc([C@H]3[C@@H](CO)N4CCCCN(CC5CC5)C[C@H]34)cc2)cc1 | 60.8% (inactive) |
| C[C@@H]1CN([C@H](C)CO)C(=O)c2cc(NS(C)(=O)=O)ccc2O[C@@H](C)CCCCO[C@H]1CN(C)S(=O)(=O)c1cn(C)cn1 | -5.24% (inactive) |
| CCCNC(=O)N1[C@@H]2c3cccc(=O)n3C[C@H]1[C@H](CO)[C@H]2C(=O)NCC(F)(F)F | 23.3% (inactive) |
| CCCN(C)C[C@@H]1Oc2cc(C#Cc3ccc(F)cc3)ccc2S(=O)(=O)N([C@H](C)CO)C[C@H]1C | 68.9% (inactive) |
| O=C(C1CC1)N1CCCCN2[C@H](CO)[C@H](c3ccc(-c4cccc(F)c4)cc3)[C@H]2C1 | 67% (inactive) |
| C[C@@H]1CCCCO[C@@H](CN(C)Cc2ccccc2)[C@H](C)CN([C@H](C)CO)C(=O)c2cc(NC(=O)Nc3cccc4ccccc34)ccc2O1 | 110% (active) |
| Cc1ccc(-c2cnc3c(c2)C(=O)N([C@@H](C)CO)C[C@@H](C)[C@H](CN(C)Cc2ccccc2F)O3)cc1 | 72.1% (inactive) |
| C[C@@H]1CN([C@H](C)CO)S(=O)(=O)c2ccc(-c3cccc(C#N)c3)cc2O[C@@H]1CN(C)C(=O)Nc1ccccc1F | 85.2% (inactive) |
| C[C@@H]1CCCCO[C@H](CN(C)S(=O)(=O)c2cccs2)[C@H](C)CN([C@H](C)CO)C(=O)c2cc(NS(=O)(=O)c3ccc(F)cc3)ccc2O1 | 62.8% (inactive) |
| C[C@@H]1CN([C@H](C)CO)C(=O)c2cc(/C=C/c3ccccc3)cnc2O[C@@H]1CN(C)Cc1ccncc1 | 2.78% (inactive) |
| CN(C)C(=O)c1ccc(-c2ccc3c(c2)[C@H]2[C@H](CCN2C(=O)c2ccc4c(c2)OCO4)[C@H](CO)N3)cc1 | 72.2% (inactive) |
| O=C(c1cccnc1)N1CCCCN2[C@@H](CO)[C@H](c3ccc(C#Cc4ccccc4)cc3)[C@@H]2C1 | 41.7% (inactive) |
| C[C@@H]1CN([C@@H](C)CO)C(=O)c2cc(C#Cc3ccccc3)cnc2O[C@H]1CN(C)C(=O)c1ccccn1 | 62.8% (inactive) |
| C[C@@H]1CN([C@@H](C)CO)C(=O)c2cc(C#CC3CCCCC3)cnc2O[C@H]1CN(C)S(=O)(=O)c1ccccc1 | 85.8% (inactive) |
| C[C@H]1CN([C@@H](C)CO)C(=O)CCCn2cc(nn2)CO[C@H]1CN(C)C(=O)c1ccccc1 | -12.4% (inactive) |
| C[C@H]1CN([C@@H](C)CO)S(=O)(=O)c2ccc(C#CCN(C)C)cc2O[C@@H]1CN(C)Cc1ccc(F)cc1 | 93.3% (inactive) |
| COc1cccc(S(=O)(=O)N2CCCCN3[C@H](CO)[C@H](c4ccc(-c5ccncc5)cc4)[C@H]3C2)c1 | 100% (active) |
| COc1cccc(S(=O)(=O)N2C[C@@H](O)COC[C@@H]3O[C@H](CC(=O)Nc4ccccc4)CC[C@H]32)c1 | 1.83% (inactive) |
| C[C@H](CO)N1C[C@H](C)[C@H](CN(C)S(=O)(=O)c2cccc(F)c2)Oc2ncc(/C=C/c3ccccc3)cc2C1=O | 46.4% (inactive) |
| CCCC#Cc1ccc2c(c1)O[C@@H](CN(C)C(=O)c1ccccc1F)[C@H](C)CN([C@H](C)CO)S2(=O)=O | 19.4% (inactive) |
| COCC(=O)N(C)C[C@@H]1Oc2ncc(C#Cc3ccccc3OC)cc2C(=O)N([C@@H](C)CO)C[C@H]1C | 99.4% (active) |

| Structure (SMILES) | inhibition |
| --- | --- |
| O=S(=O)(c1ccccc1)N1CC[C@@H]2[C@H]1c1cc(C#Cc3cccc(F)c3)ccc1N[C@@H]2CO | 92.6% (inactive) |
| Cc1noc(C)c1S(=O)(=O)N(C)C[C@H]1Oc2ccc(N(C)C)cc2CC(=O)N([C@H](C)CO)C[C@@H]1C | -7.54% (inactive) |
| COc1ccc(C#Cc2cnc3c(c2)C(=O)N([C@@H](C)CO)C[C@H](C)[C@@H](CN(C)C(C)=O)O3)cc1 | -5.22% (inactive) |
| O=C(c1ccc(F)cc1)N1CCCCN2[C@H](C1)[C@@H](c1ccc(C#CC3(O)CCCC3)cc1)[C@@H]2CO | 2.53% (inactive) |
| C[C@H]1CCCCO[C@H](CN(C)Cc2ccccc2)[C@@H](C)CN([C@@H](C)CO)C(=O)c2cc(NC(=O)NC3CCCCC3)ccc2O1 | 43.1% (inactive) |
| COc1ccc(S(=O)(=O)Nc2ccc3c(c2)C(=O)N([C@H](C)CO)C[C@@H](C)[C@@H](CN(C)CC2CCCCC2)OCCCC[C@@H](C)O3)cc1 | 105% (active) |
| CC(=O)N1CC[C@@H]2[C@H](CO)Nc3ccc(C#Cc4ccccc4F)cc3[C@@H]21 | 14.9% (inactive) |
| O=S(=O)(c1ccccc1)N1CC[C@@H]2[C@@H](CO)Nc3ccc(-c4ccccc4F)cc3[C@@H]21 | 98.3% (active) |
| CN(C)CC#Cc1ccc([C@H]2[C@H]3CN(S(=O)(=O)c4ccccc4F)CCCCN3[C@H]2CO)cc1 | 8.03% (inactive) |
| C[C@H]1CN([C@@H](C)CO)S(=O)(=O)c2ccc(C#Cc3cccc(F)c3)cc2O[C@@H]1CN(C)S(=O)(=O)c1cn(C)cn1 | 24.7% (inactive) |
| C[C@H](O)C#Cc1ccc([C@H]2[C@H]3CN(S(=O)(=O)Cc4ccccc4)CCCCN3[C@H]2CO)cc1 | 11.7% (inactive) |
| CS(=O)(=O)N1[C@@H](C#N)[C@H](c2ccc(C#CC3CCCCC3)cc2)[C@@H]1CO | 35.7% (inactive) |
| CNC[C@H]1OCCCC[C@H](C)Oc2ccc(NC(=O)Nc3c(C)noc3C)cc2C(=O)N([C@H](C)CO)C[C@H]1C | 2.68% (inactive) |
| C[C@H]1CN([C@@H](C)CO)S(=O)(=O)c2ccc(C3=CCCC3)cc2O[C@@H]1CN(C)Cc1ccccc1 | 68% (inactive) |
| C[C@H](CO)N1C[C@H](C)[C@H](CN(C)Cc2ccncc2)Oc2cc(-c3ccncc3)ccc2S1(=O)=O | 90.6% (inactive) |
| C[C@@H]1CCCCO[C@H](CN(C)Cc2ccc(Cl)c(Cl)c2)[C@H](C)CN([C@@H](C)CO)C(=O)c2cc(NC(=O)C3CCCCC3)ccc2O1 | 110% (active) |
| COCC(=O)N1[C@H](CO)[C@@H](c2ccc(C#Cc3ccccc3F)cc2)[C@@H]1C#N | 72.9% (inactive) |
| O=C(Nc1ccccc1)N1CCCCN2[C@H](CO)[C@@H](c3ccc(C#Cc4ccccn4)cc3)[C@H]2C1 | 39.3% (inactive) |
| O=S(=O)(Cc1ccccc1)N1CCCCN2[C@@H](CO)[C@@H](c3ccc(-c4ccc(F)cc4)cc3)[C@@H]2C1 | 104% (active) |
| C[C@@H]1CN([C@H](C)CO)C(=O)Cc2cc(NC(=O)c3ccncc3)ccc2O[C@H]1CN(C)Cc1ccc(-c2ccccc2)cc1 | 48.9% (inactive) |
| Cc1noc(C)c1S(=O)(=O)Nc1ccc2c(c1)C(=O)N([C@@H](C)CO)C[C@@H](C)[C@H](CN(C)S(=O)(=O)c1ccc(Cl)cc1)OCCCC[C@H](C)O2 | 62.5% (inactive) |
| C[C@H](CO)N1C[C@H](C)[C@H](CN(C)C(=O)Nc2ccc3c(c2)OCO3)Oc2ncc(C#Cc3cccc(F)c3)cc2C1=O | 36.1% (inactive) |
| C[C@@H]1CCCCO[C@@H](CN(C)Cc2ccc3c(c2)OCO3)[C@@H](C)CN([C@@H](C)CO)C(=O)c2cc(NC(=O)Nc3ccccc3)ccc2O1 | 84.4% (inactive) |
| C[C@@H]1CCCCO[C@@H](CN(C)Cc2ccc(C(F)(F)F)cc2)[C@@H](C)CN([C@H](C)CO)C(=O)c2cc(NC(=O)Nc3ccccc3)ccc2O1 | 64.3% (inactive) |
| C[C@@H]1CN([C@@H](C)CO)C(=O)c2cc(NC(=O)Nc3cccc4ccccc34)ccc2O[C@H]1CN(C)Cc1ccc(Oc2ccccc2)cc1 | 106% (active) |
| C[C@@H]1CN([C@@H](C)CO)S(=O)(=O)c2ccc(C#Cc3ccccc3)cc2O[C@@H]1CN(C)C(=O)Nc1ccccc1 | 99.8% (active) |
| COc1ccc(NC(=O)N(C)C[C@H]2OCCCC[C@H](C)Oc3ccc(NC(=O)Nc4ccc(C(F)(F)F)cc4)cc3C(=O)N([C@@H](C)CO)C[C@@H]2C)cc1 | 113% (active) |
